Converted amounts (≈) assume the structure as drawn.
How the values were obtained:
[1] = WHO-TDR: Cytotoxicity; format: toxicity, cell-based; conditions: human, MRC5 cells
Leishmania infantum = test: WHO-TDR: Leishmaniasis; format: functional, organism-based, Mus musculus; conditions: Macrophage
Procedure, shortened: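 The screened collection came from Life Chemicals: 10,000 diverse compounds selected after filtering for drug-likeness and reactive groups. Each was tested in a whole-organism assay against Leishmania infantum MHOM/MA(BE)/67 amastigotes inside murine peritoneal macrophages, using previously published standard procedures and a reference drug as positive control. Results are IC50 values for antiparasitic potency.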

Onchocerca lienalis = test: WHO-TDR: Onchocerciasis; format: functional; set-up: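 at 12.5 µM on microfilariae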
Procedure, shortened: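 Following previously published standard procedures, with reference drugs as positive controls, a diverse Life Chemicals library was tested on whole Onchocerca ochengi or Onchocerca lienalis microfilariae. The library held 10,000 compounds filtered for drug-likeness and reactive groups. Activity is recorded both as percent inhibition and as IC50.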

Schistosoma mansoni = test: WHO-TDR: Schistosomiasis; format: functional; set-up: concentration or dose not given beside the values
Procedure, shortened: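 Activity appears as percent inhibition and as IC50. The underlying screen tested a diverse library of 10,000 compounds, supplied by Life Chemicals, on whole larval and/or adult worms of the Puerto Rican strain of Schistosoma mansoni.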

Brugia malayi = test: WHO-TDR: Lymphatic Filariasis; format: functional; set-up: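 tested at 10 µM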
Procedure, shortened: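 Following previously published standard procedures, compounds were tested on whole Brugia malayi microfilariae, with reference drugs as positive controls. They came from a diverse Life Chemicals collection of 10,000 compounds filtered for drug-likeness and reactive groups. Results appear as percent inhibition and as IC50.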

Plasmodium falciparum K1 = test: WHO-TDR: Malaria; format: functional, organism-based, Homo sapiens; conditions: Erythrocyte
Procedure, shortened: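 This whole-organism screen covered 10,000 drug-likeness-filtered and reactive-group-filtered compounds from Life Chemicals. The target was the Plasmodium falciparum K1 strain in human red blood cells, and the readout was antiplasmodial IC50.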

Trypanosoma cruzi = test: WHO-TDR: Chagas disease; format: functional, organism-based, Homo sapiens; conditions: MRC5
Procedure, shortened: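 A diverse library of 10,000 compounds from Life Chemicals, filtered for drug-likeness and reactive groups, was screened against intracellular amastigotes of Trypanosoma cruzi Tulahuen CL2 beta-galactosidase strain. The parasites were grown in MRC-5SV2 human lung fibroblast host cells, and a reference drug served as positive control under previously published standard procedures. Antiparasitic potency is given as IC50.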

[2] = tested on: Trypanosoma brucei brucei; test: WHO-TDR: Human African Trypanosomiasis (HAT); format: functional, organism-based; conditions: Squib-427
Procedure, shortened: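 Screening used a 10,000-compound diverse library supplied by Life Chemicals and filtered for drug-likeness and reactive groups. Whole bloodstream-form parasites of Trypanosoma brucei Squib 427 strain were assayed according to previously published standard procedures, with reference drugs as positive controls. The reported measure is IC50, reflecting antiparasitic potency.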

| SMILES | IC50 [1] [µg/mL] | IC50 (Leishmania infantum) [µg/mL] | % Inhibition (Onchocerca lienalis) [%] | % Inhibition (Schistosoma mansoni) [%] | % Inhibition (Brugia malayi) [%] | IC50 (Plasmodium falciparum K1) [µg/mL] | IC50 (Trypanosoma cruzi) [µg/mL] | IC50 [2] [µg/mL] |
| --- | --- | --- | --- | --- | --- | --- | --- | --- |
| COc1ccc(-c2ccc(NS(=O)(=O)c3ccc(Cl)s3)cc2)nn1 | > 11.5 | 1.09 (≈ 2.85 µM) | 0 | 0 | 16.67 | > 11.5 | > 11.5 | > 11.5 |
| Cc1nn(-c2ccccc2)c2ncc(C(=O)NCC3CCCO3)c(Cl)c12 (stereo not given) | 3.52 (≈ 9.49 µM) | 3.6 (≈ 9.71 µM) | 66.7 | 0 | 0 | > 11.1 | 0.392 (≈ 1.06 µM) | 0.376 (≈ 1.01 µM) |
| COc1ccc(Cl)c2sc(NC(=O)c3ccc(Cl)cc3Cl)nc12 | 4.96 (≈ 12.8 µM) | 0.377 (≈ 0.972 µM) | 0 | 0 | 0 | > 11.6 | 3.62 (≈ 9.34 µM) | > 11.6 |
| COc1ccc(SCC(=O)Nc2nc(-c3ccccn3)cs2)cc1 | > 10.7 | > 10.7 | 86.55 | 0 | 0 | > 10.7 | 0.356 (≈ 0.996 µM) | 0.347 (≈ 0.971 µM) |
| COc1ccc(-c2nc(NC(=O)Cc3ccc(SC)cc3)sc2C)cc1 | 1.29 (≈ 3.37 µM) | 3.73 (≈ 9.71 µM) | 45.5 | 0 | 0 | 0.271 (≈ 0.705 µM) | 1.95 (≈ 5.07 µM) | 3.73 (≈ 9.71 µM) |
| O=C(Cc1ccc(F)cc1)Nc1nc(-c2ccccn2)cs1 | > 9.4 | > 9.4 | 23.33 | 0 | 0 | 2.97 (≈ 9.49 µM) | 0.334 (≈ 1.07 µM) | 0.308 (≈ 0.983 µM) |
| COc1ccc(Nc2nc(Nc3ccccc3OC)nc(N3CCOCC3)n2)cc1 | 2.08 (≈ 5.1 µM) | 4.32 (≈ 10.6 µM) | 0 | 0 | 0 | 1.19 (≈ 2.91 µM) | 3.98 (≈ 9.74 µM) | 0.422 (≈ 1.03 µM) |
| O=C(Cn1c(S(=O)(=O)Cc2ccccc2)nc2ccccc21)N1CCN(c2ccccc2)CC1 | > 14.2 | 0.461 (≈ 0.971 µM) | 11.35 | 0 | 0 | 10.9 (≈ 22.9 µM) | > 14.2 | > 14.2 |
| CN(C)CCCN(C(=O)c1ccc(Br)s1)c1nc2ccccc2s1 | > 13.8 | > 13.8 | 11.35 | 0 | 0 | 5.41 (≈ 12.8 µM) | 0.791 (≈ 1.86 µM) | 4.37 (≈ 10.3 µM) |
| COc1ccc(Cl)c2sc(N(CCCN(C)C)C(=O)c3ccco3)nc12 | 4.17 (≈ 10.6 µM) | 0.418 (≈ 1.06 µM) | 0 | 0 | 0 | > 12.9 | 1.36 (≈ 3.46 µM) | 4.08 (≈ 10.4 µM) |
| CCCn1/c(=N/C(=O)C2=COCCO2)sc2c(C)ccc(OC)c21 | > 10.5 | > 10.5 | 20 | 0 | 0 | 3.18 (≈ 9.13 µM) | 0.89 (≈ 2.55 µM) | > 10.5 |
| CCCCN(C)S(=O)(=O)c1ccc(C(=O)N2CCN(c3nc4c(C)ccc(C)c4s3)CC2)cc1 | > 15 | 0.223 (≈ 0.446 µM) | 13.3 | 0 | 16.67 | > 15 | > 15 | > 15 |
| O=C(CCCS(=O)(=O)c1ccc(F)cc1)Nc1nc2c(s1)CSc1ccccc1-2 | > 13.5 | > 13.5 | 66.33 | 100 | 0 | 6 (≈ 13.4 µM) | 5.29 (≈ 11.8 µM) | 4.36 (≈ 9.71 µM) |
| CCN(C1CCCCC1)S(=O)(=O)c1ccc(C(=O)Nc2nnc(-c3ccccc3)o2)cc1 | 1.61 (≈ 3.54 µM) | > 13.6 | 53.3 | 0 | 0 | > 13.6 | 0.431 (≈ 0.948 µM) | 0.528 (≈ 1.16 µM) |
| CCS(=O)(=O)c1cccc(C(=O)Nc2nc3c(s2)CSc2ccccc2-3)c1 | 4 (≈ 9.6 µM) | 0.405 (≈ 0.972 µM) | 46.7 | 75 | 0 | > 12.5 | 0.412 (≈ 0.989 µM) | 0.395 (≈ 0.948 µM) |
| CS(=O)(=O)N1CCCc2cc(NC(=O)c3cc4ccccc4oc3=O)ccc21 | > 12 | 0.387 (≈ 0.971 µM) | 0 | 0 | 0 | > 12 | > 12 | > 12 |
| CN(C)CCCN(C(=O)/C=C/c1ccccc1)c1nc2ccccc2s1 | 3.81 (≈ 10.4 µM) | 0.39 (≈ 1.07 µM) | 25.05 | 100 | 0 | 1.74 (≈ 4.76 µM) | 0.406 (≈ 1.11 µM) | 0.35 (≈ 0.958 µM) |
| COc1ccc(-c2ccc(OCCNS(=O)(=O)c3ccc(Cl)s3)nn2)cc1 | 5.41 (≈ 12.7 µM) | > 12.8 | 33.3 | 0 | 0 | > 12.8 | 0.788 (≈ 1.85 µM) | > 12.8 |
| CCSc1ccccc1C(=O)Nc1nnc(-c2cccs2)o1 | 5.3 (≈ 16 µM) | 6.77 (≈ 20.4 µM) | 20 | 0 | 0 | > 9.94 | 0.413 (≈ 1.25 µM) | 0.656 (≈ 1.98 µM) |
| Cc1ccc(-c2nnc(NC(=O)c3ccc(S(=O)(=O)N4CCc5ccccc5C4)cc3)o2)cc1C | 8.86 (≈ 18.1 µM) | > 14.7 | 0 | 0 | 0 | > 14.7 | 0.538 (≈ 1.1 µM) | 10.1 (≈ 20.6 µM) |
| O=C(CCCSc1ccccc1)N(Cc1ccncc1)c1nc2c(F)cccc2s1 | > 13.1 | > 13.1 | 0 | 0 | 0 | 9.05 (≈ 20.7 µM) | 0.816 (≈ 1.86 µM) | 4.15 (≈ 9.49 µM) |
| CCN(C1CCCCC1)S(=O)(=O)c1ccc(C(=O)Nc2nnc(-c3ccco3)o2)cc1 | 6.19 (≈ 13.9 µM) | 4.32 (≈ 9.71 µM) | 20 | 0 | 0 | > 13.3 | 0.442 (≈ 0.994 µM) | 4.32 (≈ 9.71 µM) |
| COc1ccc(C)c2sc(N(CCCN(C)C)C(=O)c3ccccc3SC)nc12 | 4.42 (≈ 10.3 µM) | 4.53 (≈ 10.5 µM) | 13.3 | 0 | 0 | 0.506 (≈ 1.18 µM) | 5.29 (≈ 12.3 µM) | 0.432 (≈ 1.01 µM) |
| Cc1ccc(C)c(-c2csc(NC(=O)CCCS(=O)(=O)c3ccc(F)cc3)n2)c1 | 0.999 (≈ 2.31 µM) | > 13 | 12.34 | 0 | 0 | 9.42 (≈ 21.8 µM) | 0.588 (≈ 1.36 µM) | 4.2 (≈ 9.71 µM) |
| CS(=O)(=O)c1ccc(CC(=O)Nc2nc(-c3ccc(Cl)s3)cs2)cc1 | 1.53 (≈ 3.7 µM) | 4.01 (≈ 9.71 µM) | 11.35 | 0 | 0 | > 12.4 | 0.575 (≈ 1.39 µM) | > 12.4 |

Source: ChEMBL document CHEMBL2093137, “WHO-TDR NTD Screening”
